Assay results published in publication PMC9476207 (ACS Omega, 2022).

Assays:
Assay in all cases: NCI-60 single-dose antiproliferative screen
Format in all cases: cell-based
[1] = tested on: CCRF-CEM; conditions: Homo sapiens, 48 h, read-out: growth percent
Outline: (§1)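 NCI-60 protocol. Lines were grown in RPMI 1640 with 5% FBS and 2 mM L-glutamine, plated and incubated 24 h at 37 °C; time-zero plates were TCA-fixed. The test compound was dissolved in DMSO, diluted in medium with 50 μg/mL gentamicin and given once at a final 10^-5 M (DMSO control) for 48 h. Cells were fixed with cold TCA (1 h, 4 °C) and stained with 0.4% SRB in 1% acetic acid for 10 min. Dye was dissolved in 10 mM Trizma base and read at 515 nm. Growth percent was calculated from time-zero, test and control ODs.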

[2] = tested on: K-562; conditions: Homo sapiens, K562, 48 h, read-out: growth percent
Outline: as §1

[3] = tested on: RPMI-8226; conditions: Homo sapiens, RPMI-8226, 48 h, read-out: growth percent
Outline: as §1

[4] = tested on: SR; conditions: Homo sapiens, 48 h, read-out: growth percent
Outline: (§2)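 Cells grown in RPMI 1640 with 5% FBS and 2 mM L-glutamine, plated and held 24 h at 37 °C; time-zero plates TCA-fixed. DMSO stocks were diluted in gentamicin-containing medium to a final 10^-5 M, with a DMSO-only control. Exposure 48 h, 5% CO2. Adherent cells TCA-fixed 1 h at 4 °C, stained with 0.4% SRB, solubilised in 10 mM Trizma base, read at 515 nm. Growth percent derived from ODtzero, ODtest and ODctrl.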

[5] = tested on: HOP-92; conditions: Homo sapiens, HOP-92, 48 h, read-out: growth percent
Outline: as §1

[6] = tested on: NCI-H23; conditions: Homo sapiens, NCI-H23, 48 h, read-out: growth percent
Outline: as §1

[7] = tested on: NCI-H322M; conditions: Homo sapiens, 48 h, read-out: growth percent
Outline: as §1

[8] = tested on: NCI-H522; conditions: Homo sapiens, NCI-H522, 48 h, read-out: growth percent
Outline: as §1

[9] = tested on: HT29; conditions: Homo sapiens, HT-29, 48 h, read-out: growth percent
Outline: as §1

[10] = tested on: KM12; conditions: Homo sapiens, KM12, 48 h, read-out: growth percent
Outline: as §1

[11] = tested on: SW-620; conditions: Homo sapiens, SW-620, 48 h, read-out: growth percent
Outline: as §2

[12] = tested on: SF-268; conditions: Homo sapiens, SF-268, 48 h, read-out: growth percent
Outline: as §1

[13] = tested on: SF-295; conditions: Homo sapiens, SF-295, 48 h, read-out: growth percent
Outline: as §1

[14] = tested on: SF-539; conditions: Homo sapiens, SF-539, 48 h, read-out: growth percent
Outline: as §2

[15] = tested on: SNB-75; conditions: Homo sapiens, SNB-75, 48 h, read-out: growth percent
Outline: as §2

[16] = tested on: U251; conditions: Homo sapiens, U-251, 48 h, read-out: growth percent
Outline: as §2

[17] = tested on: LOX IMVI; conditions: Homo sapiens, 48 h, read-out: growth percent
Outline: as §1

[18] = tested on: MALME-3M; conditions: Homo sapiens, 48 h, read-out: growth percent
Outline: as §1

[19] = tested on: MDA-MB-435; conditions: Homo sapiens, MDA-MB-435, 48 h, read-out: growth percent
Outline: as §1

[20] = tested on: SK-MEL-2; conditions: Homo sapiens, SK-MEL-2, 48 h, read-out: growth percent
Outline: as §2

[21] = tested on: SK-MEL-28; conditions: Homo sapiens, SK-MEL-28, 48 h, read-out: growth percent
Outline: as §2

[22] = tested on: SK-MEL-5; conditions: Homo sapiens, SK-MEL-5, 48 h, read-out: growth percent
Outline: as §2

[23] = tested on: UACC-257; conditions: Homo sapiens, UACC-257, 48 h, read-out: growth percent
Outline: as §2

[24] = tested on: UACC-62; conditions: Homo sapiens, UACC-62, 48 h, read-out: growth percent
Outline: as §2

[25] = tested on: OVCAR-5; conditions: Homo sapiens, OVCAR-5, 48 h, read-out: growth percent
Outline: as §1

[26] = tested on: NCI/ADR-RES; conditions: Homo sapiens, 48 h, read-out: growth percent
Outline: as §1

[27] = tested on: SK-OV-3; conditions: Homo sapiens, SK-OV-3, 48 h, read-out: growth percent
Outline: as §2

[28] = tested on: 786-0; conditions: Homo sapiens, 786-0, 48 h, read-out: growth percent
Outline: as §1

[29] = tested on: CAKI-1; conditions: Homo sapiens, CAKI-1, 48 h, read-out: growth percent
Outline: as §1

[30] = tested on: RXF 393; conditions: Homo sapiens, RXF 393, 48 h, read-out: growth percent
Outline: as §1

[31] = tested on: SN12C; conditions: Homo sapiens, 48 h, read-out: growth percent
Outline: as §2

[32] = tested on: DU-145; conditions: Homo sapiens, DU-145, 48 h, read-out: growth percent
Outline: as §1

[33] = tested on: MCF-7; conditions: Homo sapiens, MCF7, 48 h, read-out: growth percent
Outline: as §1

[34] = tested on: MDA-MB-231 ATCC; conditions: Homo sapiens, MDA-MB-231, 48 h, read-out: growth percent
Outline: as §1

[35] = tested on: HS 578T; conditions: Homo sapiens, 48 h, read-out: growth percent
Outline: as §1

[36] = tested on: BT-549; conditions: Homo sapiens, BT-549, 48 h, read-out: growth percent
Outline: as §1

[37] = tested on: T-47D; conditions: Homo sapiens, T47D, 48 h, read-out: growth percent
Outline: as §2

Row | Structure (SMILES) | activity at 10 µM [1] [%] | activity at 10 µM [2] [%] | activity at 10 µM [3] [%] | activity at 10 µM [4] [%] | activity at 10 µM [5] [%] | activity at 10 µM [6] [%] | activity at 10 µM [7] [%] | activity at 10 µM [8] [%] | activity at 10 µM [9] [%] | activity at 10 µM [10] [%] | activity at 10 µM [11] [%] | activity at 10 µM [12] [%] | activity at 10 µM [13] [%] | activity at 10 µM [14] [%] | activity at 10 µM [15] [%] | activity at 10 µM [16] [%] | activity at 10 µM [17] [%] | activity at 10 µM [18] [%] | activity at 10 µM [19] [%] | activity at 10 µM [20] [%] | other results
1 | COc1cc(CNC(=O)CCCC/C=C/C(C)C)ccc1OCc1cn(-c2ccccc2OC)nn1 [14l, (E)-N-(3-Methoxy-4-((1-(2-methoxyphenyl)-1H-1,2,3-triazol-4-yl)methoxy)benzyl)-8-methylnon-6-enamide] | 83.7 | 76.1 | 71.2 | 77.4 | 72.1 | 96 | 92.2 | 63.9 | 98.7 | 98.2 | 97 | 92.6 | 108 | 106 | 103 | 90.2 | 86.1 | 106 | 110 | 89.8 | activity at 10 µM [21]: 116%; activity at 10 µM [22]: 83.9%; activity at 10 µM [23]: 85.2%; activity at 10 µM [24]: 75.1%; activity at 10 µM [25]: 113%; activity at 10 µM [26]: 94.6%; activity at 10 µM [27]: 99.8%; activity at 10 µM [28]: 102%; activity at 10 µM [29]: 79.9%; activity at 10 µM [30]: 101%; activity at 10 µM [31]: 98%; activity at 10 µM [32]: 83.1%; activity at 10 µM [33]: 98.2%; activity at 10 µM [34]: 95.8%; activity at 10 µM [35]: 83%; activity at 10 µM [36]: 93.1%; activity at 10 µM [37]: 92.2%
2 | COc1cc(CNC(=O)CCCC/C=C/C(C)C)ccc1OCc1cn(-c2ccccc2F)nn1 [14i, (E)-N-(4-((1-(2-Fluorophenyl)-1H-1,2,3-triazol-4-yl)methoxy)-3-methoxybenzyl)-8-methylnon-6-enamide] | 88.6 | 82.3 | 81.3 | 81.5 | 78.7 | 95.3 | 90.2 | 77.5 | 107 | 98.9 | 98.1 | 95 | 99 | 105 | 88.1 | 93.1 | 87.1 | 108 | 101 | 106 | activity at 10 µM [21]: 107%; activity at 10 µM [22]: 91.5%; activity at 10 µM [23]: 95%; activity at 10 µM [24]: 76.2%; activity at 10 µM [25]: 103%; activity at 10 µM [26]: 89.8%; activity at 10 µM [27]: 97.8%; activity at 10 µM [28]: 97.2%; activity at 10 µM [29]: 90.6%; activity at 10 µM [30]: 103%; activity at 10 µM [31]: 92.7%; activity at 10 µM [32]: 106%; activity at 10 µM [33]: 97.1%; activity at 10 µM [34]: 78.7%; activity at 10 µM [35]: 87.7%; activity at 10 µM [36]: 89.2%; activity at 10 µM [37]: 83.1%
3 | COc1cc(CNC(=O)CCCC/C=C/C(C)C)ccc1OCc1cn(-c2cccc([N+](=O)[O-])c2)nn1 [14f, (E)-N-(3-Methoxy-4-((1-(3-nitrophenyl)-1H-1,2,3-triazol-4-yl)methoxy)benzyl)-8-methylnon-6-enamide] | 90.2 | 81.5 | 65.9 | 78.4 | 70.4 | 88 | 94.1 | 82.6 | 88.9 | 91.2 | 97.4 | 92.2 | 104 | 94.4 | 92 | 85.3 | 92.9 | 103 | 101 | 88.4 | activity at 10 µM [21]: 106%; activity at 10 µM [22]: 93.2%; activity at 10 µM [23]: 94.4%; activity at 10 µM [24]: 70%; activity at 10 µM [25]: 107%; activity at 10 µM [26]: 81.8%; activity at 10 µM [27]: 93.5%; activity at 10 µM [28]: 73.4%; activity at 10 µM [29]: 81.7%; activity at 10 µM [30]: 92.7%; activity at 10 µM [31]: 89.5%; activity at 10 µM [32]: 109%; activity at 10 µM [33]: 74.1%; activity at 10 µM [34]: 88.4%; activity at 10 µM [35]: 90.8%; activity at 10 µM [36]: 96.3%; activity at 10 µM [37]: 72.3%
